Bioassay records (PubChem)
S100A4 MyoIIA: inhibitors of human S100A4 binding to myosin IIA peptide. AID 652163. 360,000 compounds, 0.14% hits. inhibition, % at 10.7 µM. S100A4/TAMRA-MyoIIA peptide fluorescence polarization;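 active = mean inhibition of at least 70% across replicates, with every replicate also reaching that level; inconclusive = mean inhibition reaches 70% but some replicates fall short; inactive = mean inhibition below 70%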
Target sequence (P26447 whole entry, looked up): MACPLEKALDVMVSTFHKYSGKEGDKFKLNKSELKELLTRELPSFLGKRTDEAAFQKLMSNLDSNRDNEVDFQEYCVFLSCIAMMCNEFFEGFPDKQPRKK
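Material: S100A4 monomer protein / Buffer or medium: 50 mM HEPES pH 7.2, 10 mM CaCl2, 100 mM KCl / Times: 5 min incubation before reading / Benchmarks: neutral control DMSO, positive control TFP / Reagent: labelled myosin peptide probe, 5 nM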
FGF22 binding: shifts melting point of recombinant human FGF22 | Q9HCT0 | recombinant FGF22 thermal shift, SYPRO orange fluorescence; percent of sucrose octasulfate shift, DMSO zero | activity (Tm shift, normalised), % at 9.99 µM | 340,000 compounds, 1.5% hits | AID 651658;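 active = mean Tm shift, scaled 0 neutral to 100 positive control, at about 1.3% or above, every replicate too, limit read from the data; inconclusive = no clear call, values can overlap the other calls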
Target sequence (Q9HCT0 whole entry, looked up): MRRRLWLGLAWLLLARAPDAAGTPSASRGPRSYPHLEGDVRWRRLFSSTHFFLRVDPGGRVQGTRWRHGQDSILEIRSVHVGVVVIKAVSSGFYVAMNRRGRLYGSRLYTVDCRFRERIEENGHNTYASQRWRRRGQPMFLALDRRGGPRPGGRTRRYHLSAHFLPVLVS
E-selectin induc: E-selectin induction on HUVECs | P16581 | HUVEC E-selectin immunofluorescence imaging; normalized: neutral wells 0, TNF-alpha wells 100 | activation, % at 7.58 µM | 260,000 compounds, 0.37% hits | AID 686992;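 active = mean E-selectin-positive cell signal at least 10% of the positive control, reached in at least 60% of replicates, without over 20% cell loss; inconclusive = no rule given, readout overlaps actives, possibly toxicity-flagged; inactive = the rest, including those meeting only one limit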
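material = human umbilical vein endothelial cells (HUVEC), E-selectin induction | quantity = 3,000 cells/well | medium = EGM-2 growth medium on 0.1% gelatin-coated wells | technique = immunofluorescence imaging | read-out basis = % PE-positive cells | control set = TNF-alpha positive control, DMSO neutral control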
CFTR F508del cor: correctors of CFTR F508del function in bronchial epithelial cells; activity (quench increase), % at 7.58 µM; AID 720511; 350,000 compounds, 0.36% hits; CFBE cells, YFP halide quenching; stimulated with forskolin plus potentiator P3; % fluorescence drop versus neutral controls;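 active = mean added fluorescence quench of at least 8% versus neutral control, with both replicates also reaching 8%; inconclusive = only one of the mean or replicate conditions met; inactive = mean below 8% and not both replicates reaching 8%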;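 also: cells transiently co-express mutant CFTR-F508del with the halide-sensitive YFP; corrector assay measuring rescue of mutant channel to the surface after 24 h compound exposure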
HIV Env fusion: inhibitors of HIV Env-mediated cell fusion; HeLa-JRFL Env/CEM21 cell fusion, luciferase; inhibition, % at 12.3 µM; 360,000 compounds, 1.1% hits;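 active = mean replicate inhibition score of at least 50 and every replicate individually at or above 50; inconclusive = only one of the two criteria met; inactive = mean below 50 and not all replicates reaching 50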;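 also: 0% = plate neutral controls and 100% = maraviroc near 300 nM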
* marks the source's active call; other numbers are inactive results; u = inconclusive; x = no result shown; [ ] = dose if it differs, or a comment. In the library only some 2.7% were active in any assay of this set; here they are far more common.

SMILES | S100A4 MyoIIA | FGF22 binding | E-selectin induc | CFTR F508del cor | HIV Env fusion
CC(=O)N(C)C[C@@H]1Oc2ncc(C#Cc3ccncc3)cc2C(=O)N([C@H](C)CO)C[C@@H]1C | 6 | x | 0 | -3 | -7[16.7 µM]
Cc1nnsc1SCCNC(=O)Nc1ccc(Cl)cc1 | 4 | 44* | 3 | 4 | -12
CCCCN(Cc1ccccc1)S(=O)(=O)c1cc(Br)cc2c1N(C(C)=O)C(C)C2 (stereo not given) | x | x | x | x | 63*
Nc1ccccc1C(=O)N1O[C@@H]2C=C[C@H]1C2 | -1 | 0 | 0 | 8.6* | -15
Cc1ccc(CNC(=O)CSc2nnc3n2CCCCC3)cc1 | -1 | 0 | 0 | 3 | x
N#Cc1c(-c2ccc(F)cc2)c(-c2ccc(F)cc2)nn(CCO)c1=O | 3 | 0 | 8 | 18* | 8
CC(=O)c1cccc(NC(=O)C2CCCN2S(=O)(=O)c2ccccc2C(F)(F)F)c1 (stereo not given) | 6 | 0 | 0 | -1 | 28
NNC(=O)c1sc(-c2ccccc2)cc1N | -3 | 44* | x | -2 | -16
Cc1ccsc1/C=N\Nc1cn[nH]c(=O)c1Cl | 0 | 0 | x | 5 | 56*
Cc1ccc(-c2ccc3c(c2)O[C@H](CN(C)C(=O)C2CC2)[C@H](C)CN([C@@H](C)CO)S3(=O)=O)cc1 | 19 | 0 | 0 | 3 | -1[16.7 µM]
CC(C)c1ccc(NC(=O)COc2ccccn2)cc1 | -2 | 43* | 6 | -4 | -29
CCCCN(C)C(=O)c1ccc(CS(=O)(=O)c2ccccc2C)o1 | 1 | 0 | x | 0 | 2
COc1ccc(S(=O)(=O)NCc2ccccn2)cc1NC(=O)c1ccccc1F | -1 | 0 | 1 | 8.6* | -144
COc1ccccc1N1CCN(C(=O)CSc2nnc3n2C(C)(C)Cc2ccccc2-3)CC1 | x | x | x | x | 74*
CCCC(=O)Nc1ccc2c(c1)OC[C@@H](C)N(Cc1cncnc1)C[C@@H](C)[C@@H](OC)CN(C)C2=O | 4 | 0 | 0 | 2 | x
CCNc1nc(NC(C)(C)C)nc(Oc2ccc(=O)n(-c3ccccc3)n2)n1 | 1 | 0 | 43* | 2 | -51
CC(C)(C)c1ccc2c(c1)C(=O)c1ccccc1C2=O | -2 | 0 | x | x | -217
Cc1nn(-c2cccc(C(=O)O)c2)c(C)c1[N+](=O)[O-] | -2 | 44* | x | -1 | -1
O=C(Cc1ccccc1)N[C@@H]1C=C[C@@H](CC(=O)N2CCCCC2)O[C@@H]1CO | 1 | 0 | 0 | 2 | 14[16.7 µM]
Fc1cccc(NC(=S)NCCc2ccccc2)c1 | -12 | 1.7* | 0 | 2 | 13
C[C@@H]1CCCCO[C@H](CN(C)C(=O)NC2CCCCC2)[C@@H](C)CN([C@H](C)CO)C(=O)c2cc(NC(=O)Nc3ccccc3)ccc2O1 | -1 | 0 | 0 | -2 | 0[16.7 µM]
CC(C)NS(=O)(=O)c1ccc(OCC(=O)Nc2ccc3c(c2)OCO3)cc1 | -6 | 0 | x | 0 | 11
COc1ccc(C(=O)Nc2cnc(NC(=O)c3cccs3)cc2C)cc1 | -2 | 0 | 33* | -1 | 12
CCCN1[C@@H]2c3ccc(-c4cccc(F)c4)c(=O)n3C[C@@H]2[C@@H](CO)[C@@H]1C(=O)N[C@@H](C)c1ccccc1 | -21 | 0 | 0 | x | -19[16.7 µM]
CC(C)NC(=O)Nc1ccc2c(c1)CC(=O)N([C@@H](C)CO)C[C@@H](C)[C@@H](CN(C)S(C)(=O)=O)O2 | 4 | 0 | x | -2 | 4[16.7 µM]
C[C@@H]1CN([C@H](C)CO)C(=O)c2cc(NC(=O)Nc3ccc(F)cc3)ccc2O[C@@H](C)CCCCO[C@H]1CN(C)Cc1ccncc1 | x | 0 | 0 | -1 | 11[16.7 µM]
CN(C)S(=O)(=O)c1ccc(NC(=S)NC(=O)C2CCC2)cc1 | 3 | 0 | 0 | -1 | -22
CCc1nnc(NC(=O)c2ccc3nc(CC)c(CC)nc3c2)s1 | -26 | 43* | 4 | 0 | -5
COCC(=O)N1CC2(C1)CN(Cc1cc(F)ccc1F)[C@@H](CO)c1c2c2ccc(OC)cc2n1C | 8 | 0 | 0 | 3 | x
